Laboratory results taken from ChEMBL document CHEMBL1177885, “Synthesis and biological activity of 2-(trifluoromethyl)-1H-benzimidazole derivatives against some protozoa and Trichinella spiralis” (Eur J Med Chem, 2010).
pIC50: −log10 of the molar value. Activity calls are given as the source filed them. The calls are words filed in the database; no cut-off is given here.

Legend:
Trichinella spiralis [1] = experiment: Antitrichinellosis activity against adult phase of Trichinella spiralis ML infected in mouse assessed as reduction of parasites level at 50 mg/kg administered 3 days after postinfection measured after 6 days relative to control; assay type: functional; set-up: scale not given: the % may be the effect or the level left
Method in brief: (§1)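 Groups of six mice were infected with 800 muscle larvae and given a single dose on day 3 post-infection. Mice were killed on day 6 post-infection and intestinal adults recovered. Read-out was percent adult load reduction.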

Trichinella spiralis [2] = experiment: Antitrichinellosis activity against adult phase of Trichinella spiralis ML infected in mouse assessed as reduction of parasites level at 75 mg/kg administered 3 days after postinfection measured after 6 days relative to control; assay type: functional; set-up: scale not given: the % may be the effect or the level left; method in brief: as §1
Trichinella spiralis [3] = experiment: Antitrichinellosis activity against muscle larvae pahse of Trichinella spiralis ML larvae infected in mouse assessed as reduction of parasites level at 75 mg/kg administered for 7 consecutive days from day 28 postinfection measured on day 7 relative to control; assay type: functional; set-up: scale not given: the % may be the effect or the level left
Method in brief: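 Groups of 10 mice were infected with 800 muscle larvae and treated at 75 mg/Kg from day 28 post-infection for 7 consecutive days. Mice were killed 7 days after treatment and muscle larvae recovered. Read-out was percent larval load reduction.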

Trichomonas vaginalis = experiment: Antiprotozoal activity against Trichomonas vaginalis G3 after 48 hrs; assay type: functional, organism-based; conditions: G3, 48 h
Method in brief: (§2)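 Trophozoites were grown in modified TYI-S-33 with 10% calf serum, with bovine bile added for Giardia. 5 × 10⁴ trophozoites (Giardia, Trichomonas) or 6 × 10³ (Entamoeba) were exposed to increasing concentrations for 48 h at 37 °C, with DMSO as negative control. Cells were washed, regrown 48 h drug-free, and counted. IC50 was by Probit analysis, in triplicate, repeated at least twice.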

Giardia intestinalis = experiment: Antiprotozoal activity against Giardia intestinalis IMSS:0989:1 after 48 hrs; assay type: functional, organism-based; conditions: Giardia duodenalis, IMSS:0989:1, 48 h; method in brief: as §2
Entamoeba histolytica = experiment: Antiprotozoal activity against Entamoeba histolytica HM-1:IMSS after 48 hrs; assay type: functional, organism-based; method in brief: as §2
Leishmania mexicana = experiment: Antileishmanial activity against Leishmania mexicana MHOM/MX92/UAY68 after 48 hrs; assay type: functional, organism-based; conditions: MHOM/MX92/UAY68, 48 h
Method in brief: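 Promastigotes at 2 × 10⁴/mL in RPMI 1640 with 10% FBS, 26 °C, were exposed to 0.1, 0.5, 1.5, 10 and 20 (final) of compound, with DMSO as negative control. Each concentration was run in triplicate. Parasites were fixed in 0.14 M NaCl/3.7% formaldehyde and counted in a Neubauer chamber.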

Trichinella spiralis [4] = experiment: Antitrichinellosis activity against Trichinella spiralis ML assessed as reduction of parasites viability at 1.8 uM after 3 days by MTT assay; assay type: functional
Method in brief: (§3)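 1000 muscle larvae per well in RPMI 1640 were exposed to 0.18, 0.37 or 1.80 compound for 3 days at 37 °C in humid 5% CO2, with medium and compound renewed daily. Viability was read by MTT colorimetry as percent reduction of metabolic activity.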

Trichinella spiralis [5] = experiment: Antitrichinellosis activity against Trichinella spiralis ML assessed as reduction of parasites viability at 0.18 uM after 3 days by MTT assay; assay type: functional; method in brief: as §3
Trichinella spiralis [6] = experiment: Antitrichinellosis activity against Trichinella spiralis ML assessed as reduction of parasites viability at 0 37 uM after 3 days by MTT assay; assay type: functional; method in brief: as §3

Structure (SMILES) | Activity (Trichinella spiralis [1]) | Activity (Trichinella spiralis [2]) | Activity (Trichinella spiralis [3]) | pIC50 (Trichomonas vaginalis) | pIC50 (Giardia intestinalis) | pIC50 (Entamoeba histolytica) | pIC50 (Leishmania mexicana) | Activity (Trichinella spiralis [4]) | Activity (Trichinella spiralis [5]) | Activity (Trichinella spiralis [6])
CSc1nc2cc(Cl)c(Oc3cccc(Cl)c3Cl)cc2[nH]1 [TRICLABENDAZOLE] | 41% | 7% | 25% | – | – | – | – | – | – | –
Cc1ncc([N+](=O)[O-])n1CCO [METRONIDAZOLE] | – | – | – | 6.67 | – | – | – | – | – | –
FC(F)(F)c1nc2cc(Oc3cccc(Cl)c3Cl)c(Cl)cc2[nH]1 | – | – | – | – | 7.51 | 7.70 | – | – | – | –
N=C(N)c1ccc(OCCCCCOc2ccc(C(=N)N)cc2)cc1 [PENTAMIDINE] | – | – | – | – | – | – | 5.62 | – | – | –
FC(F)(F)c1nc2cc(Cl)c(Cl)cc2[nH]1 | – | – | – | 6.63 | – | – | 4.68 | 19% | – | –
CSc1nc2cc(Oc3cccc4ccccc34)c(Cl)cc2[nH]1 | 28% | – | 24% | – | – | – | – | – | – | –
Cn1c(C(F)(F)F)nc2ccc(Oc3cccc(Cl)c3Cl)cc21 | – | – | – | 6.96 | 7.20 | 7.72 | 5.39 | 67% | 44% | 48%
CCCSc1ccc2[nH]c(NC(=O)OC)nc2c1 [ALBENDAZOLE] | 62% | 73% | 63% | – | – | – | – | 67% | 58.6% | 61.9%
Cn1c(C(F)(F)F)nc2cc(Oc3cccc4ccccc34)c(Cl)cc21 | inactive | 36% | 64% | 6.01 | 7.64 | 7.42 | 4.19 | 63% | 15% | 29%
FC(F)(F)c1nc2cc(Oc3cccc4ccccc34)c(Cl)cc2[nH]1 | 69% | 80% | 40% | 7.07 | 8.30 | 7.72 | 4.86 | 65% | 43% | 50%
FC(F)(F)c1nc2cc(Oc3cccc(Cl)c3Cl)ccc2[nH]1 | – | – | – | 6.27 | 7.27 | 7.74 | – | 29% | 20% | 24%
Cn1c(C(F)(F)F)nc2cc(Cl)ccc21 | – | – | – | 6.62 | – | – | – | 39% | – | –
Cn1c(C(F)(F)F)nc2cc(Cl)c(Oc3cccc4ccccc34)cc21 | – | – | – | 6.35 | 7.92 | 7.77 | 4.30 | 18% | 6% | 14%
Cn1c(C(F)(F)F)nc2cc(Oc3cccc(Cl)c3Cl)ccc21 | – | 58% | 46% | 7.80 | 7.52 | 8.05 | 4.62 | 80% | 54% | 62%
